Laboratory results published in ChEMBL document CHEMBL1126267, “A novel synthesis and potent antiinflammatory activity of 4-hydroxy-2(1H)-oxo-1-phenyl-1,8-naphthyridine-3-carboxamides” (1992).

Tests used:
Format in all cases: functional
Settings in all cases: route oral
[1] = system: Rattus norvegicus; assay: Antiinflammatory activity on Carrageenan rat's paw edema(CPE) after peroral administration of 100 mg/kg dose with control swelling of 64.2%
[2] = system: Rattus norvegicus; assay: Inhibition of carrageenan-induced rat's paw edema (CPE) after peroral administration of 100 mg/kg dose.
Summary of the method: (§1)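 Male Wistar rats (about 150 g) were dosed orally with compound suspended in 5% arabic gum, 1 h before a subplantar hind-paw injection of 0.1 mL saline. The irritant was 1% zymosan for 33 or 1% λ-carrageenin for 34. Paw volume was measured by plethysmograph before dosing and at 4 h (zymosan) or 3 h (carrageenin). Swelling is relative to initial volume, as mean ± SEM. % inhibition is versus the control group's mean swelling.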

[3] = system: Rattus norvegicus; assay: Compound was tested for the inhibition of rat reversed passive Arthus pleurisy after peroral administration of 100 mg/kg dose at 0.65 mL of exudate volume with 0.86 mL of control (injected intrapleurally)
Summary of the method: (§2)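 Male Wistar rats (about 250 g) were given compound orally before the antiserum. Under ether anesthesia, 0.2 mL rabbit anti-egg albumin antiserum was injected intrapleurally. After 30 min, egg albumin (15 mg/100 g body weight in 0.1 mL saline) was given iv. Rats were killed 4.5 h later and the thoracic cavity was rinsed with 5 mL saline. Exudate volume and infiltrated cell number were measured, with inhibition % versus controls as mean ± SEM.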

[4] = system: Rattus norvegicus; assay: Antiinflammatory activity on Zymosan-induced rat's paw edema(ZPE) after peroral administration of 100 mg/kg dose with control swelling of 71.7%
Summary of the method: (§3)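 Male Wistar rats weighing about 150 g were dosed orally with compound suspended in 5% arabic gum. 1 h later, 1% zymosan in 0.1 mL saline was injected subplantarly into the hind paw. Paw volume was measured by plethysmograph before dosing and 4 h after zymosan, with edema as the volume difference. Inhibition % was derived from mean swelling versus the control group.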

[5] = system: Rattus norvegicus; assay: Compound was tested for the inhibition of rat reversed passive Arthus pleurisy after peroral administration of 100 mg/kg dose at 3.02*10e6 no of cells with 3.86*10e6 cells of control; summary of the method: as §2
[6] = system: Rattus norvegicus; assay: Inhibition of Zymosan-induced rat's paw edema(ZPE) after peroral administration of 100 mg/kg dose.; summary of the method: as §1
[7] = system: Rattus norvegicus; assay: Compound was tested for the inhibition of rat reversed passive Arthus pleurisy after peroral administration of 100 mg/kg dose at 0.66 mL of exudate volume with 0.79 mL of control (injected intrapleurally); summary of the method: as §2
[8] = system: Rattus norvegicus; assay: Antiinflammatory activity on Carrageenan rat's paw edema(CPE) after peroral administration of 100 mg/kg dose with control swelling of 90.0%
[9] = system: Rattus norvegicus; assay: Antiinflammatory activity on Zymosan-induced rat's paw edema(ZPE) after peroral administration of 100 mg/kg dose with control swelling of 85.5%; summary of the method: as §3
[10] = system: Rattus norvegicus; assay: Compound was tested for the inhibition of rat reversed passive Arthus pleurisy after peroral administration of 100 mg/kg dose at 3.36*10e6 no of cells with 3.86*10e6 cells of control; summary of the method: as §2
[11] = system: Rattus norvegicus; assay: Antiinflammatory activity on Carrageenan rat's paw edema(CPE) after peroral administration of 100 mg/kg dose with control swelling of 81.0%
[12] = system: Rattus norvegicus; assay: Compound was tested for the inhibition of rat reversed passive Arthus pleurisy after peroral administration of 100 mg/kg dose at 0.33 mL of exudate volume with 0.46 mL of control (injected intrapleurally); summary of the method: as §2
[13] = system: Rattus norvegicus; assay: Antiinflammatory activity on Zymosan-induced rat's paw edema(ZPE) after peroral administration of 100 mg/kg dose with control swelling of 52.2%; summary of the method: as §3
[14] = system: Rattus norvegicus; assay: Compound was tested for the inhibition of rat reversed passive Arthus pleurisy after peroral administration of 100 mg/kg dose at 1.69*10e6 no of cells with 2.17*10e6 cells of control; summary of the method: as §2
[15] = system: Rattus norvegicus; assay: Antiinflammatory activity on Zymosan-induced rat's paw edema(ZPE) after peroral administration of 100 mg/kg dose with control swelling of 69.5%; summary of the method: as §3
[16] = system: Rattus norvegicus; assay: Compound was tested for the inhibition of rat reversed passive Arthus pleurisy after peroral administration of 100 mg/kg dose at 3.77*10e6 no of cells with 3.86*10e6 cells of control
Summary of the method: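 Male Wistar rats (about 250 g) under ether received 0.2 mL rabbit anti-egg-albumin antiserum intrapleurally. Thirty min later they got 15 mg EA/100 g body weight in 0.1 mL saline iv. Compounds were given orally beforehand. Rats were killed 4.5 h after induction and the thoracic cavity rinsed with 5 mL saline. Exudate volume and infiltrated cell count were read as mean ± SE. % inhibition is versus control.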

[17] = system: Rattus norvegicus; assay: Compound was tested for the inhibition of rat reversed passive Arthus pleurisy after peroral administration of 100 mg/kg dose at 0.64 mL of exudate volume with 0.79 mL of control (injected intrapleurally); summary of the method: as §2
[18] = system: Rattus norvegicus; assay: Antiinflammatory activity on Carrageenan rat's paw edema(CPE) after peroral administration of 100 mg/kg dose with control swelling of 63.7%

`Cc1cccc(NC(=O)c2c(O)c3cccnc3n(-c3ccccc3)c2=O)c1` showed a Swelling [1] of 61.3%, an inhibition in vivo at 100 mg/kg [2] of 4.5% and an inhibition in vivo at 100 mg/kg [3] of 27.3%. The Swelling [4] was 61.5%, the inhibition in vivo at 100 mg/kg [5] was 28.5% and the inhibition in vivo at 100 mg/kg [6] was 14.2%.
For `O=C(Nc1cccc([N+](=O)[O-])c1)c1c(O)c2cccnc2n(-c2ccccc2)c1=O`, the inhibition in vivo at 100 mg/kg [2] was 7.4%, the inhibition in vivo at 100 mg/kg [7] was 19.1% and the Swelling [8] was 83.6%. The Swelling [9] was 80.6%, the inhibition in vivo at 100 mg/kg [10] was 15.4% and the inhibition in vivo at 100 mg/kg [6] was 5.7%.
`O=C(NC1CCN(Cc2ccccc2)CC1)c1c(O)c2cccnc2n(-c2ccccc2)c1=O` was tested, and the inhibition in vivo at 100 mg/kg [2] was 1.2%, the Swelling [11] was 80.8% and the inhibition in vivo at 100 mg/kg [12] was 32.4%. It also gave a Swelling [13] of 51.3%, an inhibition in vivo at 100 mg/kg [14] of 22.1% and an inhibition in vivo at 100 mg/kg [6] of 1.7%.
Molecule `O=C(Nc1nccs1)c1c(O)c2cccnc2n(-c2ccccc2)c1=O` has a Swelling [15] of 66.3%, an inhibition in vivo at 100 mg/kg [16] of 15.4% and an inhibition in vivo at 100 mg/kg [17] of 18.1%. For the same molecule, the inhibition in vivo at 100 mg/kg [2] was 2.5%, the Swelling [18] was 69.9% and the inhibition in vivo at 100 mg/kg [6] was 4.6%.
